This note sets out measurements from ChEMBL document CHEMBL3102810, “Alkylamino derivatives of pyrazinamide: synthesis and antimycobacterial evaluation” (Bioorg Med Chem Lett, 2014).

Values after ≈ are worked out from the molar mass of the structure shown. Active and inactive are the calls of the source. No cut-off for these calls is given here. Some results are limits rather than exact numbers.

Data set [1] concerns Mycobacterium avium. The experiment in a line: Antimycobacterial activity against pyrazinamide-resistant Mycobacterium avium CNCTC My 152/73 after 5 days by microplate alamar blue assay. The conditions noted are these: CNCTC My 152/73, 120 h. Format: functional. In a few lines: (§1)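 Microplate alamar blue assay run at pH 5.6, using conditions optimized for pyrazinamide. Strains came from the Czech National Collection of Type Cultures. MIC was read in µg/mL and converted to µM using molecular weight.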
For orientation: Resazurin is reduced to fluorescent resorufin, in cell work by metabolically active cells.

The nature of data set [2]: Lipophilicity, log K of the compound by HPLC analysis. Format: physicochemical.
Data set [3] concerns Mycobacterium avium. The experiment in a line: Antimycobacterial activity against pyrazinamide-resistant Mycobacterium avium CNCTC My 80/72 after 5 days by microplate alamar blue assay. Format: functional. The conditions noted are these: CNCTC My 80/72, 120 h. Summed up:
as §1

In a further data set the test system is Mycobacterium kansasii. The experiment in a line: Antimycobacterial activity against pyrazinamide-resistant Mycobacterium kansasii CNCTC My 235/80 after 5 days by microplate alamar blue assay. Format: functional. Particulars: CNCTC My 235/80, 120 h. Summed up:
as §1

In data set [4] the test system is Mycobacterium tuberculosis. The experiment in a line: Antimycobacterial activity against Mycobacterium tuberculosis H37Rv CNCTC My 331/88 after 5 days by microplate alamar blue assay. Particulars: H37Rv CNCTC My 331/88, 120 h. Format: functional. In a few lines: as §1
The subject of data set [5] is Trichophyton mentagrophytes. The experiment in a line: Antifungal activity against Trichophyton mentagrophytes 445 after 72 to 120 hrs by microdilution broth method. Format: functional, organism-based.
The next data set concerns Lichtheimia corymbifera. The experiment in a line: Antifungal activity against Absidia corymbifera 272 after 72 to 120 hrs by microdilution broth method. Format: functional, organism-based.
Another data set deals with Aspergillus fumigatus. The experiment in a line: Antifungal activity against Aspergillus fumigatus 231 after 72 to 120 hrs by microdilution broth method. Format: functional, organism-based. In general terms: In broth dilution the organism is exposed to a series of concentrations in liquid medium.
In the next data set the test system is Nakaseomyces glabratus. The experiment in a line: Antifungal activity against Candida glabrata 20/I after 72 to 120 hrs by microdilution broth method. The class given is functional, organism-based.
For another data set, the system named is Trichosporon asahii. The experiment in a line: Antifungal activity against Trichosporon asahii 1188 after 72 to 120 hrs by microdilution broth method. The class given is functional, organism-based.
The next data set has as its system Pichia kudriavzevii. The experiment in a line: Antifungal activity against Candida krusei E28 after 72 to 120 hrs by microdilution broth method. The class given is functional, organism-based.
Another data set concerns Candida tropicalis. The experiment in a line: Antifungal activity against Candida tropicalis 156 after 72 to 120 hrs by microdilution broth method. The class given is functional, organism-based.
The next data set deals with Candida albicans. The experiment in a line: Antifungal activity against Candida albicans ATCC 44859 after 72 to 120 hrs by microdilution broth method. The class given is functional, organism-based.
Data set [6] relates to Trichophyton mentagrophytes. The experiment in a line: Antifungal activity against Trichophyton mentagrophytes after 72 to 120 hrs by microdilution broth method. The class given is functional, organism-based.
Data set [7] concerns Staphylococcus epidermidis. The experiment in a line: Antibacterial activity against Staphylococcus epidermidis H 6966/08 after 48 hrs by microdilution broth method. The class given is functional. In a few lines:
(§2)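 Antibacterial screen with compound concentrations up to a highest level of 500 µM. Results expressed as MIC in µM.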

For data set [8], the system named is Klebsiella pneumoniae. The experiment in a line: Antibacterial activity against ESBL positive Klebsiella pneumoniae J 14368/08 after 24 to 48 hrs by microdilution broth method. The class given is functional, organism-based. In a few lines:
as §2

Data set [9] deals with Klebsiella pneumoniae. The experiment in a line: Antibacterial activity against Klebsiella pneumoniae D 11750/08 after 24 to 48 hrs by microdilution broth method. Format: functional, organism-based. In a few lines:
as §2

For another data set, the system named is Enterococcus sp. The experiment in a line: Antibacterial activity against Enterococcus sp. J 14365/08 after 24 to 48 hrs by microdilution broth method. Format: functional, organism-based. In a few lines:
as §2

Data set [10] deals with Staphylococcus epidermidis. The experiment in a line: Antibacterial activity against methicillin-resistant Staphylococcus epidermidis H 5996/08 after 24 to 48 hrs by microdilution broth method. The class given is functional, organism-based.
Another data set concerns Pseudomonas aeruginosa. The experiment in a line: Antibacterial activity against Pseudomonas aeruginosa CCM 1961 after 24 to 48 hrs by microdilution broth method. Format: functional, organism-based. In a few lines: as §2
In a further data set the test system is Escherichia coli. The experiment in a line: Antibacterial activity against Escherichia coli CCM 4517 after 24 to 48 hrs by microdilution broth method. Format: functional, organism-based. In a few lines:
as §2

Another data set has as its system Staphylococcus aureus. The experiment in a line: Antibacterial activity against Staphylococcus aureus CCM 4516/08 after 24 to 48 hrs by microdilution broth method. The class given is functional, organism-based. In a few lines:
as §2

For data set [11], the system named is Staphylococcus epidermidis. The experiment in a line: Antibacterial activity against Staphylococcus epidermidis H 6966/08 up to 500 uM after 24 to 48 hrs by microdilution broth method. The class given is functional, organism-based. Summed up:
as §2

For `CCNc1cncc(C(N)=O)n1`, the minimal inhibitory concentration (MIC) (in the data set with Mycobacterium avium [1]; against Mycobacterium avium [3]; against Mycobacterium kansasii; in data set [4]) was greater than 100 µg/mL each time. The “log K” value in data set [2] was -0.6318. In addition, the outcome (in data set [5]; with Lichtheimia corymbifera; with Aspergillus fumigatus; in the data set on Nakaseomyces glabratus; in the data set with Trichosporon asahii; with Pichia kudriavzevii) was inactive. Besides, the outcome (with Candida tropicalis; in the data set on Candida albicans; in [6]; in [7]; in the data set on Klebsiella pneumoniae [8]; in the data set with Klebsiella pneumoniae [9]) was inactive. For the same compound, the result (in the data set with Enterococcus sp.; in data set [10]; in the data set with Pseudomonas aeruginosa; in the data set on Escherichia coli; in the data set on Staphylococcus aureus; in [11]) was inactive.

On to `CCCCNc1cnc(C(N)=O)cn1`, for which the minimal inhibitory concentration (MIC) (against Mycobacterium avium [1]; with Mycobacterium avium [3]; against Mycobacterium kansasii; in data set [4]) was greater than 100 µg/mL each time. Moreover, in data set [2], the “log K” value was -0.191. The result (in data set [5]; with Lichtheimia corymbifera; in the data set on Aspergillus fumigatus; with Nakaseomyces glabratus; in the data set with Trichosporon asahii; in the data set with Pichia kudriavzevii) was inactive. Besides, the outcome (in the data set on Candida tropicalis; in the data set with Candida albicans; in [6]; in data set [7]; with Klebsiella pneumoniae [8]; with Klebsiella pneumoniae [9]) was inactive. For the same compound, the outcome (in the data set on Enterococcus sp.; in data set [10]; in the data set on Pseudomonas aeruginosa; with Escherichia coli; in the data set with Staphylococcus aureus; in data set [11]) was inactive.

`CCCCNc1cncc(C(N)=O)n1`: the MIC (commonly the lowest concentration that inhibits growth of the organism) is greater than 100 µg/mL with Mycobacterium avium [1], greater than 100 µg/mL against Mycobacterium avium [3], greater than 100 µg/mL in the data set with Mycobacterium kansasii and 100 µg/mL (≈ 515 µM) in [4]. The “log K” value in [2] is listed as -0.2162. Further, the result (in [5]; in the data set on Lichtheimia corymbifera; with Aspergillus fumigatus; in the data set with Nakaseomyces glabratus; with Trichosporon asahii; in the data set on Pichia kudriavzevii) was inactive. Further, the outcome (in the data set on Candida tropicalis; in the data set with Candida albicans; in [6]; in data set [7]; with Klebsiella pneumoniae [8]; in the data set on Klebsiella pneumoniae [9]) was inactive. Also, the result (in the data set with Enterococcus sp.; in data set [10]; in the data set with Pseudomonas aeruginosa; in the data set on Escherichia coli; with Staphylococcus aureus; in [11]) was inactive.

Turning to `NC(=O)c1cncc(NCCc2ccccc2)n1`, the MIC (against Mycobacterium avium [1]; in the data set on Mycobacterium avium [3]; in the data set with Mycobacterium kansasii; in data set [4]) was greater than 100 µg/mL throughout. Further, in data set [2], the “log K” value was -0.0986. The result (in data set [5]; in the data set with Lichtheimia corymbifera; in the data set on Aspergillus fumigatus; in the data set with Nakaseomyces glabratus; in the data set on Trichosporon asahii; in the data set on Pichia kudriavzevii) was inactive. Moreover, the outcome (in the data set on Candida tropicalis; in the data set on Candida albicans; in [6]; in data set [7]; with Klebsiella pneumoniae [8]; in the data set on Klebsiella pneumoniae [9]) was inactive. The result (in the data set on Enterococcus sp.; in data set [10]; with Pseudomonas aeruginosa; in the data set with Escherichia coli; in the data set with Staphylococcus aureus; in data set [11]) was inactive.

Take `CCCCCNc1cnc(C(N)=O)cn1`: the MIC (against Mycobacterium avium [1]; with Mycobacterium avium [3]; against Mycobacterium kansasii; in [4]) was greater than 100 µg/mL throughout. For the same compound, in [2], the “log K” value worked out at 0.0181. Also, the outcome (in data set [5]; in the data set on Lichtheimia corymbifera; with Aspergillus fumigatus; with Nakaseomyces glabratus; with Trichosporon asahii; in the data set on Pichia kudriavzevii) was inactive. Further, the result (in the data set on Candida tropicalis; with Candida albicans; in [6]; in data set [7]; in the data set with Klebsiella pneumoniae [8]; in the data set with Klebsiella pneumoniae [9]) was inactive. The outcome (with Enterococcus sp.; in data set [10]; in the data set with Pseudomonas aeruginosa; in the data set on Escherichia coli; in the data set with Staphylococcus aureus; in data set [11]) was inactive.

As for `NC(=O)c1cncc(NCCCc2ccccc2)n1`, the MIC (in the data set with Mycobacterium avium [1]; in the data set on Mycobacterium avium [3]; against Mycobacterium kansasii; in data set [4]) was greater than 100 µg/mL in each case. Further, the “log K” value in [2] came to 0.0741. The outcome (in [5]; in the data set on Lichtheimia corymbifera; with Aspergillus fumigatus; with Nakaseomyces glabratus; in the data set with Trichosporon asahii; in the data set with Pichia kudriavzevii) was inactive. Moreover, the outcome (with Candida tropicalis; with Candida albicans; in data set [6]; in [7]; in the data set with Klebsiella pneumoniae [8]; in the data set with Klebsiella pneumoniae [9]) was inactive. Further, the outcome (in the data set on Enterococcus sp.; in [10]; in the data set with Pseudomonas aeruginosa; in the data set on Escherichia coli; in the data set on Staphylococcus aureus; in data set [11]) was inactive.

As to `NC(=O)c1cnc(N)cn1`, the MIC (against Mycobacterium avium [1]; against Mycobacterium avium [3]; in the data set with Mycobacterium kansasii; in data set [4]) was greater than 100 µg/mL in each case. In addition, in data set [2], the “log K” value is -0.7852. Besides, the result (in data set [5]; in the data set on Lichtheimia corymbifera; in the data set with Aspergillus fumigatus; with Nakaseomyces glabratus; with Trichosporon asahii; in the data set with Pichia kudriavzevii) was inactive. Moreover, the result (in the data set with Candida tropicalis; with Candida albicans; in [6]; in data set [7]; in the data set with Klebsiella pneumoniae [8]; in the data set on Klebsiella pneumoniae [9]) was inactive. Moreover, the result (with Enterococcus sp.; in data set [10]; in the data set with Pseudomonas aeruginosa; with Escherichia coli; with Staphylococcus aureus; in data set [11]) was inactive.
